Assay results: ChEMBL document CHEMBL1144689, “Antileukemic activity of genistein, a major isoflavone present in soy products” (J Nat Prod, 2008)
The source made the active and inactive calls. The calls are words filed in the database; no cut-off is given here.

Tests used:
[1] = tested on: MOLT-3; assay: Growth inhibition of human MOLT3 cells after 48 hrs; type: functional
Outline: (§1)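 Human leukemic cells (RPMI-1640, 10% heat-inactivated FBS), log phase, seeded at 2 × 10^4 cells/mL. Exposed to 1, 2, 5, 10 or 20 µM (DMSO stock). Cell number counted with a Coulter particle counter at 48 h. Growth inhibition as % of untreated control. IG50 is the concentration giving 50% inhibition. Triplicate, three repeats, mean ± SEM.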

[2] = tested on: HL-60; assay: Growth inhibition of human HL60 cells after 48 hrs; type: functional; outline: as §1
[3] = tested on: Raji; assay: Growth inhibition of human Raji cells after 48 hrs; type: functional; outline: as §1
[4] = Growth inhibition of human KG1a cells after 48 hrs; type: functional, KG-1a; outline: as §1
[5] = tested on: MOLT-3; assay: Antileukemic activity against human MOLT3 cells at 1 uM after 24 hrs by clonogenic assay; type: functional
Outline: (§2)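 Log-phase cells at 2 × 10^4 cells/mL in RPMI-1640 with 10% heat-inactivated FBS, 37 °C, 5% CO2. Drug (DMSO stock) at 1, 2, 5, 10 or 20 µM for 24 h, removed by centrifugation. 100 cells plated in 0.45% soft agar with 20% serum. Colonies >50 cells counted after 15 days. Loss of clonogenicity as % of untreated control. Triplicate, three repeats, mean ± SEM.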

[6] = tested on: HL-60; assay: Antileukemic activity against human HL60 cells at >2 uM after 24 hrs by clonogenic assay; type: functional; outline: as §2
[7] = tested on: Raji; assay: Antileukemic activity against human Raji cells at >2 uM after 24 hrs by clonogenic assay; type: functional; outline: as §2
[8] = tested on: MOLT-3; assay: Antileukemic activity against human MOLT3 cells after 24 hrs by clonogenic assay; type: functional; details: MOLT-3, 24 h, read-out: LC50 (the source's name)
Outline: (§3)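 Log-phase cells seeded at 2 × 10^4 cells/mL in RPMI-1640 with 10% heat-inactivated FBS at 37 °C, 5% CO2, then exposed 24 h to 1–20 µM (DMSO stock). Drug washed out by centrifugation. 100 cells plated in 0.45% soft agar with 20% serum for 15 days, and colonies (>50 cells) counted. Loss of clonogenicity is relative to untreated control. Triplicates, repeated three times, mean ± SEM. LC50 read from the dose curve.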

[9] = tested on: HL-60; assay: Antileukemic activity against human HL60 cells after 24 hrs by clonogenic assay; type: functional; details: HL-60, 24 h, read-out: LC50 (the source's name); outline: as §3
[10] = tested on: Raji; assay: Antileukemic activity against human Raji cells after 24 hrs by clonogenic assay; type: functional; details: read-out: LC50 (the source's name); outline: as §3
[11] = tested on: L1210; assay: Growth inhibition of mouse L1210 cells at 1 uM after 12 hrs; type: functional; details: L1210, 12 h, read-out: GI
Outline: (§4)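 For L1210 (RPMI-1640, 5% heat-inactivated FCS, 6 µM 2-mercaptoethanol), log-phase cultures at 2 × 10^4 cells/mL were given 1–20 µM for 12, 24 or 48 h. Coulter particle counter counts were expressed as % growth inhibition versus untreated control. IG50 was taken at 24 h. Triplicate, three repeats, mean ± SEM.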

[12] = tested on: L1210; assay: Growth inhibition of mouse L1210 cells at 1 uM after 24 hrs; type: functional; details: L1210, 24 h, read-out: GI; outline: as §4
[13] = tested on: L1210; assay: Growth inhibition of mouse L1210 cells at 1 uM after 48 hrs; type: functional; details: L1210, 48 h, read-out: GI; outline: as §4
[14] = tested on: L1210; assay: Growth inhibition of mouse L1210 cells at 2 uM after 12 hrs; type: functional; details: L1210, 12 h, read-out: GI; outline: as §4
[15] = tested on: L1210; assay: Growth inhibition of mouse L1210 cells at 2 uM after 24 hrs; type: functional; details: L1210, 24 h, read-out: GI; outline: as §4
[16] = tested on: L1210; assay: Growth inhibition of mouse L1210 cells at 2 uM after 48 hrs; type: functional; details: L1210, 48 h, read-out: GI; outline: as §4
[17] = tested on: L1210; assay: Growth inhibition of mouse L1210 cells at 5 uM after 12 hrs; type: functional; details: L1210, 12 h, read-out: GI; outline: as §4
[18] = tested on: L1210; assay: Growth inhibition of mouse L1210 cells at 5 uM after 24 hrs; type: functional; details: L1210, 24 h, read-out: GI; outline: as §4
[19] = tested on: L1210; assay: Growth inhibition of mouse L1210 cells at 5 uM after 48 hrs; type: functional; details: L1210, 48 h, read-out: GI; outline: as §4
[20] = tested on: L1210; assay: Growth inhibition of mouse L1210 cells at 10 uM after 12 hrs; type: functional; details: L1210, 12 h, read-out: GI; outline: as §4
[21] = tested on: L1210; assay: Growth inhibition of mouse L1210 cells at 10 uM after 24 hrs; type: functional; details: L1210, 24 h, read-out: GI; outline: as §4
[22] = tested on: L1210; assay: Growth inhibition of mouse L1210 cells at 10 uM after 48 hrs; type: functional; details: L1210, 48 h, read-out: GI; outline: as §4
[23] = tested on: L1210; assay: Growth inhibition of mouse L1210 cells at 20 uM after 12 hrs; type: functional; details: L1210, 12 h, read-out: GI; outline: as §4
[24] = tested on: L1210; assay: Antileukemic activity against mouse L1210 cells at 1 uM after 12 hrs by clonogenic assay; type: functional
Outline: (§5)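 Murine L1210 cells cultured in RPMI-1640 with 5% heat-inactivated FCS and 6 µM 2-mercaptoethanol. Log-phase cells at 2 × 10^4 cells/mL exposed to 1–20 µM for 12, 24 or 48 h, then drug removed by centrifugation. 100 cells plated in 0.45% soft agar with 10% serum. Colonies >50 cells counted at day 7. Result as % relative to untreated control. Triplicate, three repeats, mean ± SEM.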

[25] = tested on: L1210; assay: Antileukemic activity against mouse L1210 cells at 1 uM after 48 hrs by clonogenic assay; type: functional; outline: as §5
[26] = tested on: L1210; assay: Antileukemic activity against mouse L1210 cells at 2 uM after 12 hrs by clonogenic assay; type: functional; outline: as §5
[27] = tested on: L1210; assay: Antileukemic activity against mouse L1210 cells at 2 uM after 24 hrs by clonogenic assay; type: functional; outline: as §5
[28] = tested on: L1210; assay: Antileukemic activity against mouse L1210 cells at 2 uM after 48 hrs by clonogenic assay; type: functional; outline: as §5
[29] = tested on: L1210; assay: Antileukemic activity against mouse L1210 cells at 5 uM after 12 hrs by clonogenic assay; type: functional; outline: as §5
[30] = tested on: L1210; assay: Antileukemic activity against mouse L1210 cells at 5 uM after 24 hrs by clonogenic assay; type: functional; outline: as §5
[31] = tested on: L1210; assay: Antileukemic activity against mouse L1210 cells at 5 uM after 48 hrs by clonogenic assay; type: functional; outline: as §5
[32] = tested on: L1210; assay: Antileukemic activity against mouse L1210 cells at 10 uM after 12 hrs by clonogenic assay; type: functional; outline: as §5
[33] = tested on: L1210; assay: Antileukemic activity against mouse L1210 cells at 10 uM after 24 hrs by clonogenic assay; type: functional; outline: as §5
[34] = tested on: L1210; assay: Antileukemic activity against mouse L1210 cells at 10 uM after 48 hrs by clonogenic assay; type: functional; outline: as §5
[35] = tested on: L1210; assay: Antileukemic activity against mouse L1210 cells at 20 uM after 12 hrs by clonogenic assay; type: functional; outline: as §5
[36] = tested on: L1210; assay: Antileukemic activity against mouse L1210 cells at 20 uM after 24 hrs by clonogenic assay; type: functional; outline: as §5
[37] = tested on: L1210; assay: Antileukemic activity against mouse L1210 cells at 20 uM after 48 hrs by clonogenic assay; type: functional; outline: as §5
[38] = tested on: L1210; assay: Growth inhibition of mouse L1210 cells after 24 hrs; type: functional; outline: as §4
[39] = tested on: L1210; assay: Antileukemic activity against mouse L1210 cells after 24 hrs by clonogenic assay; type: functional; details: L1210, 24 h, read-out: LC50 (the source's name)
Outline: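 Murine L1210 grown in RPMI-1640 with 5% heat-inactivated FCS and 6 µM 2-mercaptoethanol. Log-phase cells at 2 × 10^4 cells/mL exposed to 1–20 µM for 24 h. Drug removed by centrifugation. 100 cells plated in 0.45% soft agar with 10% serum for 7 days, and colonies (>50 cells) counted. Loss is relative to untreated control. Triplicates, three experiments, mean ± SEM.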

[40] = tested on: HL-60; assay: Growth inhibition of human HL60 cells at 5 uM after 48 hrs; type: functional; details: HL-60, 48 h, read-out: GI; outline: as §1
[41] = tested on: MOLT-3; assay: Growth inhibition of human MOLT3 cells at 2 uM after 48 hrs; type: functional; details: MOLT-3, 48 h, read-out: GI; outline: as §1
[42] = tested on: L1210; assay: Antileukemic activity against mouse L1210 cells at 1 uM after 24 hrs by clonogenic assay; type: functional; outline: as §5
[43] = tested on: L1210; assay: Growth inhibition of mouse L1210 cells at 20 uM after 24 hrs; type: functional; details: L1210, 24 h, read-out: GI; outline: as §4
[44] = tested on: L1210; assay: Growth inhibition of mouse L1210 cells at 20 uM after 48 hrs; type: functional; details: L1210, 48 h, read-out: GI; outline: as §4
[45] = Elimination half life in human plasma; type: ADME, organism-based
[46] = tested on: Plasma; assay: Drug concentration in human plasma; type: ADME, cell-free; details: read-out: Drug uptake
[47] = tested on: Raji; assay: Growth inhibition of human Raji cells at 5 uM after 48 hrs; type: functional; details: read-out: GI; outline: as §1
[48] = Growth inhibition of human KG1a cells at 5 uM after 48 hrs; type: functional; details: KG-1a; outline: as §1
[49] = tested on: HL-60; assay: Induction of p57KIP2 re-expression in human HL60 cellular RNA at 1 to 20 uM after 48 hrs by RT-PCR; type: functional, cell-based
Outline: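 HL-60 cells treated 48 h with 1–20 µM. p57KIP2 transcript detected by RT-PCR against 18S rRNA reference, with cycles set in the exponential phase. Products resolved on 2% agarose with ethidium bromide staining. Repeated twice.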

[50] = tested on: L1210; assay: Induction of p15CDKN2B re-expression in mouse L1210 cells at 1 to 20 uM after 24 hrs by RT-PCR; type: functional, cell-based
Outline: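 Murine L1210 cells exposed to 1–20 µM for 24 h. RNA analysed by RT-PCR for p15CDKN2B, with 18S rRNA as reference. Cycle number set within the exponential phase. Products run on 2% agarose and stained with ethidium bromide. Repeated twice.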

[51] = species: Mus musculus; assay: Toxicity in mouse L1210 cells transplanted CD2F1 mouse assessed as increase in survival time at 0.5% treated with diet for 10 days; type: organism-based; details: in vivo, po, 240 h
Outline: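 Male CD2F1 mice, 24–28 g, n = 11 per group, on a 2016 diet with or without 0.5% supplement, adapted over 10 days. Then injected i.v. with 10^4 L1210 cells (0.1 mL), passaged weekly i.p. as ascites. Diet continued. Survival checked 2–3 times daily and increase in life span calculated. Toxicity assessed by body weight loss.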

[52] = Half life in CD2F1 mouse; type: ADME, organism-based; details: in vivo

## O=c1c(-c2ccc(O)cc2)coc2cc(O)cc(O)c12 [GENISTEIN]
[1]
  IG50: 12.7 µM
[2]
  IG50: 18.2 µM
[3]
  IG50: 18.6 µM
[4]
  IG50: 23 µM
[5]
  Activity: >10%
[6]
  Activity: >10%
[7]
  Activity: >10%
[8]
  CC50: 7.5 µM
[9]
  CC50: 6.3 µM
[10]
  CC50: 13.7 µM
[11]
  inhibition of growth at 1 µM: 3.2%
[12]
  inhibition of growth at 1 µM: 4.1%
[13]
  inhibition of growth at 1 µM: 13.2%
[14]
  inhibition of growth at 2 µM: 6.2%
[15]
  inhibition of growth at 2 µM: 11.4%
[16]
  inhibition of growth at 2 µM: 21.9%
[17]
  inhibition of growth at 5 µM: 15.1%
[18]
  inhibition of growth at 5 µM: 28.5%
[19]
  inhibition of growth at 5 µM: 55.9%
[20]
  inhibition of growth at 10 µM: 23.8%
[21]
  inhibition of growth at 10 µM: 42.8%
[22]
  inhibition of growth at 10 µM: 79.2%
[23]
  inhibition of growth at 20 µM: 54.2%
[24]
  Activity: 11%
[25]
  Activity: 11.9%
[26]
  Activity: 14%
[27]
  Activity: 13%
[28]
  Activity: 8.9%
[29]
  Activity: 44%
[30]
  Activity: 16%
[31]
  Activity: 32.9%
[32]
  Activity: 94%
[33]
  Activity: 63%
[34]
  Activity: 81.1%
[35]
  Activity: 100%
[36]
  Activity: 97%
[37]
  Activity: 99.7%
[38]
  IG50: 18.5 µM
[39]
  CC50: 6.5 µM
[40]
  inhibition of growth at 5 µM: > 10%
[41]
  inhibition of growth at 2 µM: > 10%
[42]
  Activity: 6%
[43]
  inhibition of growth at 20 µM: 66.7%
[44]
  inhibition of growth at 20 µM: 93.1%
[45]
  half-life: 15 h
[46]
  concentration: 4 µM
[47]
  inhibition of growth at 5 µM: > 10%
[48]
  inhibition at 5 µM: > 10%
[49]
  Activity: Active
[50]
  Activity: Active
[51]
  Survival: 187 h
[52]
  half-life: < 0.25 h
